Test results as given in ChEMBL document CHEMBL2057102, “Aminothienopyridazine inhibitors of tau aggregation: evaluation of structure-activity relationship leads to selection of candidates with desirable in vivo properties” (Bioorg Med Chem, 2012).

Legend:
Homo sapiens [1] = species on record: Homo sapiens; experiment: Inhibition of heparin-induced alexa red-labelled tau K18PL mutant aggregation after 6 hrs by thioflavin-T fluorescence assay relative to control
Procedure, shortened: (§1)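 Heparin-induced fibrillization of tau K18 fragment (residues 244–369) carrying P301L, with tau at 20 μM in sodium acetate buffer. Fibril formation was read by thioflavin-T fluorescence. IC50 came from sigmoidal fitting of concentration-response data, each concentration in triplicate. Values are from a single fit, or the mean of 2 or more analyses where marked.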

[2] = Ratio of fraction unbound in brain homogenate to plasma in mouse at 1 uM after 5 hrs by equilibrium dialysis; format: ADME, tissue-based
Procedure, shortened: (§2)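 Rapid equilibrium dialysis. Compound at 1 μM in mouse plasma or brain homogenate, each diluted threefold with 100 mM sodium phosphate pH 7.4. Triplicate samples dialysed against the same buffer for 5 h at 37 °C with shaking. Both sides were matrix-matched, extracted with acetonitrile and run by LC-MS/MS. fu is buffer response over sample response; brain fu was corrected for tissue dilution.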

[3] = Inhibition of heparin-induced alexa red-labelled tau K18PL mutant aggregation after 6 hrs by thioflavin-T fluorescence assay; set-up: species or system Homo sapiens; procedure, shortened: as §1
Homo sapiens [4] = species on record: Homo sapiens; experiment: Inhibition of heparin-induced tau K18PL mutant aggregation assessed as soluble tau fragment level at 50 uM after 5 days by SDS-PAGE analysis
Procedure, shortened: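 Secondary centrifugation assay. Heparin-induced K18 P301L tau fibrillization mixtures with compound at 50 μM were centrifuged. Soluble and insoluble fractions were analysed by SDS-PAGE to give the percentage of tau remaining soluble.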

Brain [5] = experiment: Fraction unbound in mouse brain homogenate at 1 uM after 5 hrs by equilibrium dialysis; format: ADME, tissue-based; procedure, shortened: as §2
Mus musculus = experiment: Ratio of drug level in brain to plasma in B6C3F1 mouse at 5 mg/kg, ip after 1 hr
[6] = (§3) Drug uptake in B6C3F1 mouse brain at 5 mg/kg, ip after 1 hr; format: ADME, organism-based; set-up: dose 5 mg/kg, route intraperitoneal; conditions: B6C3F1, mouse, brain, read-out: Drug uptake
Procedure, shortened: (§4)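 Single i.p. dose of 5 mg/kg, sacrifice 1 h later. Perfused brain hemispheres were homogenized in 10 mM ammonium acetate pH 5.7 (50% w/v). EDTA plasma was taken. Brain homogenate or plasma was extracted with acetonitrile and analysed by LC-MS/MS (MRM) against matrix standard curves. Brain-to-plasma ratio was taken from total levels.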

[7] = (§5) Drug uptake in B6C3F1 mouse plasma at 5 mg/kg, ip after 1 hr; format: ADME, organism-based; set-up: dose 5 mg/kg, route intraperitoneal; conditions: B6C3F1, mouse, plasma; procedure, shortened: as §4
Brain [8] = experiment: as §3; format: ADME, organism-based; set-up: dose 5 mg/kg, route intraperitoneal; conditions: mouse, in vivo, 1 h, BLD = below limit of detection; procedure, shortened: as §4
Plasma = experiment: as §5; format: ADME, organism-based; set-up: dose 5 mg/kg, route intraperitoneal; conditions: mouse, in vivo, 1 h, BLD = below limit of detection; procedure, shortened: as §4

| Compound | Imax (Homo sapiens [1]) | Ratio [2] | IC50 [3] | inhibition (Homo sapiens [4]) | Fu (Brain [5]) | BPR (Mus musculus) | concentration at 1 h [6] | concentration at 1 h [7] | Drug uptake (Brain [8]) | Cp (Plasma) |
| --- | --- | --- | --- | --- | --- | --- | --- | --- | --- | --- |
| Cc1nn(Cc2ccccc2)c(=O)c2c(N)scc12 | 89% | 0.77 | 1.6 µM | 73% | 5.1% | 0.6 | 48 ng/g | 78 ng/mL | – | – |
| CC(C)NC(=O)c1nn(-c2ccc(F)cc2)c(=O)c2c(N)scc12 | 89% | 1.3 | 1.6 µM | 77% | 2.9% | 2.68 | 280 ng/g | 110 ng/mL | – | – |
| CCOC(=O)c1nn(-c2ccc(Cl)cc2)c(=O)c2c(N)sc(Cl)c12 | 88% | – | 2 µM | 65% | – | – | – | – | – | – |
| Cc1nn(C2CCCCC2)c(=O)c2c(N)scc12 | 65% | – | 31.6 µM | 86% | – | – | – | – | – | – |
| Cc1nn(C(C)C)c(=O)c2c(N)scc12 | 95% | – | 19.9 µM | 17% | – | – | – | – | – | – |
| Nc1scc2c(C(=O)NC3CC3)nn(-c3ccccc3Cl)c(=O)c12 | 68% | – | – | 44% | – | – | – | – | – | – |
| Cc1nn(-c2ccc(Cl)cc2)c(=O)c2c(N)scc12 | 85% | – | 2 µM | 70% | – | – | – | – | – | – |
| CC(C)NC(=O)c1nn(-c2ccc(O)cc2)c(=O)c2c(N)scc12 | 86% | – | 15.8 µM | 84% | – | 0.098 | 14.1 ng/g | 150 ng/mL | – | – |
| O=C(O)c1nn(-c2ccc(F)cc2)c(=O)c2c1CSC2=O | 92% | – | 2.5 µM | 87% | – | – | – | – | – | – |
| CCOC(=O)c1nn(-c2ccc(Cl)cc2)c(=O)c2c(N)sc(Br)c12 | 92% | – | 4 µM | 62% | – | – | – | – | – | – |
| Nc1scc2c(C(=O)NC3CC3)nn(-c3ccc(C(F)(F)F)cc3)c(=O)c12 | 64% | – | 6.3 µM | 83% | – | – | – | – | – | – |
| Cc1nn(-c2ccccn2)c(=O)c2c(N)scc12 | 85% | – | 2 µM | 78% | – | 0.116 | 7.5 ng/g | 61 ng/mL | – | – |
| Cc1nn(CC(F)(F)F)c(=O)c2c(N)scc12 | 81% | – | 10 µM | 78% | – | – | – | – | – | – |
| Nc1scc2c(C(=O)O)nn(-c3ccc(F)cc3)c(=O)c12 | 84% | – | 2 µM | 83% | – | – | – | – | – | – |
| CC(C)NC(=O)c1nn(-c2ccc(Cl)cc2)c(=O)c2c1CSC2=O | 96% | – | 10 µM | 85% | – | 0.0035 | 16.3 ng/g | 4700 ng/mL | – | – |
| Nc1scc2c(-c3ccccc3)nn(CC(F)(F)F)c(=O)c12 | 103% | – | 6.3 µM | 82% | – | – | – | – | – | – |
| CCOC(=O)c1nn(-c2ccc(OC(F)(F)F)cc2)c(=O)c2c(N)scc12 | 41% | – | – | 29% | – | – | – | – | – | – |
| Cc1n[nH]c(=O)c2c(N)scc12 | 87% | – | 8 µM | 81% | – | – | – | – | BLD | BLD |
| CCOC(=O)C1=NN(c2ccc(Cl)cc2)C(=O)C(C#N)C1C (stereo not given) | 4.4% | – | – | 21% | – | – | – | – | – | – |
| CC(C)NC(=O)c1nn(-c2ccc(OC(F)(F)F)cc2)c(=O)c2c(N)scc12 | 67% | – | 15.8 µM | 42% | – | – | – | – | – | – |

| Compound | Imax (Homo sapiens [1]) | Ratio [2] | IC50 [3] | inhibition (Homo sapiens [4]) | Fu (Brain [5]) | BPR (Mus musculus) | concentration at 1 h [6] | concentration at 1 h [7] | Drug uptake (Brain [8]) | Cp (Plasma) |
| --- | --- | --- | --- | --- | --- | --- | --- | --- | --- | --- |
| Nc1scc2c(C(=O)O)nn(-c3ccc(OC(F)(F)F)cc3)c(=O)c12 | 92% | – | 1.6 µM | 71% | – | – | – | – | – | – |
| CCOC(=O)c1nn(-c2ccc(C(F)(F)F)cc2)c(=O)c2c(N)scc12 | 48% | – | – | 27% | – | – | – | – | – | – |
| Nc1scc2c(C(=O)NCC(F)(F)F)nn(-c3ccc(F)cc3)c(=O)c12 | 83% | 2.31 | 8 µM | 75% | 3.2% | 1.59 | 637 ng/g | 401 ng/mL | – | – |
| CCOC(=O)c1nn(-c2ccc(O)cc2)c(=O)c2c(N)scc12 | 81% | – | 5 µM | 69% | – | – | – | – | – | – |
| CCOC(=O)c1nn(-c2ccc(C(C)C)cc2)c(=O)c2c(N)scc12 | 8% | – | – | 17% | – | – | – | – | – | – |
| Nc1scc2c(C(=O)O)nn(-c3ccc(O)cc3)c(=O)c12 | 84% | – | 4 µM | 70% | – | – | – | – | – | – |
| CCOC(=O)c1nn(-c2ccc(F)cc2)c(=O)c2c(N)scc12 | 77% | – | 1 µM | 63% | – | – | – | – | – | – |
| CCOC(=O)c1nn(-c2ccccc2Cl)c(=O)c2c(N)scc12 | 75% | – | 2 µM | 71% | – | – | – | – | – | – |
| Nc1scc2c(C(=O)O)nn(-c3cccc(Cl)c3)c(=O)c12 | 92% | – | 1.6 µM | 73% | – | – | – | – | – | – |
| CCOC(=O)c1nn(-c2ccc(Cl)cc2)c(=O)c2c(NC)scc12 | 39% | – | – | 51% | – | – | – | – | – | – |
| CCOC(=O)c1c(C(=O)c2ccccc2)csc1N | 29% | – | – | 6.5% | – | – | – | – | – | – |
| CCOC(=O)c1nn(-c2ccc(Cl)cc2)c(=O)c2c1C(O)NC2=O (stereo not given) | 57% | – | – | 15% | – | – | – | – | – | – |
| Cc1nn(C)c(=O)c2c(N)scc12 | 82% | – | 2.5 µM | 76% | – | – | – | 10 ng/mL | BLD | – |
| CCOC(=O)c1nn(-c2cccc(Cl)c2)c(=O)c2c(N)scc12 | 82% | – | 3.2 µM | 73% | – | – | – | – | – | – |
| CC(C)c1ccc(-n2nc(C(=O)NC3CC3)c3csc(N)c3c2=O)cc1 | 82% | – | 4 µM | 86% | – | – | – | – | – | – |
| Nc1scc2c(C(=O)O)nn(-c3ccccc3Cl)c(=O)c12 | 86% | – | 3.2 µM | 64% | – | – | – | – | – | – |
| Nc1scc2c(C(=O)O)nn(-c3ccc(C(F)(F)F)cc3)c(=O)c12 | 88% | – | 19.9 µM | 83% | – | – | – | – | – | – |
| CC(C)n1nc(-c2ccccc2)c2csc(N)c2c1=O | 89% | – | 19.9 µM | 92% | – | – | – | – | – | – |
| CC(C)NC(=O)c1nn(-c2cccc(Cl)c2)c(=O)c2c(N)scc12 | 82% | – | 3.2 µM | 73% | – | – | – | – | – | – |
| Cc1nn(-c2cccnc2)c(=O)c2c(N)scc12 | 74% | – | 4 µM | 84% | – | – | – | – | – | – |
